# According to BindingDB's records for doi:10.1016/j.bmcl.2004.04.085 (Merck Sharp & Dohme Research Laboratories, 2004):
# Assays:
# [1] = molecular target: T1, Gamma-aminobutyric acid receptor subunit alpha-3/beta-3/gamma-2 (Homo sapiens, UniProt P34903+P18507+P28472); experiment: In vitro binding affinity against Gamma-aminobutyric acid A receptor, alpha 3 expressed in L(tk) cells by displacement of [3H]Ro-151788
# T1 sequence (P34903 whole entry): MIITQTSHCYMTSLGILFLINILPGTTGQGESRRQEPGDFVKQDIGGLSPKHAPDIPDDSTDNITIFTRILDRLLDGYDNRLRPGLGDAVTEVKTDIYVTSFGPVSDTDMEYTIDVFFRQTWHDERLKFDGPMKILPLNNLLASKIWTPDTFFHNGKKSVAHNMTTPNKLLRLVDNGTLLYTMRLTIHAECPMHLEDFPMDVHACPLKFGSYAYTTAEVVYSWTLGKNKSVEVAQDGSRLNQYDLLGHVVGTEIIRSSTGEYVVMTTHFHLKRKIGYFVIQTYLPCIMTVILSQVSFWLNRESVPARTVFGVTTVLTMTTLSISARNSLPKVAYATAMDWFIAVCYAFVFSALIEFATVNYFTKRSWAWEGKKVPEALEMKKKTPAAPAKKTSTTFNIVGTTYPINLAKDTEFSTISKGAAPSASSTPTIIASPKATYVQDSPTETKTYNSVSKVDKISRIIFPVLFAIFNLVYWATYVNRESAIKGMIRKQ
# T1 sequence (P18507 whole entry): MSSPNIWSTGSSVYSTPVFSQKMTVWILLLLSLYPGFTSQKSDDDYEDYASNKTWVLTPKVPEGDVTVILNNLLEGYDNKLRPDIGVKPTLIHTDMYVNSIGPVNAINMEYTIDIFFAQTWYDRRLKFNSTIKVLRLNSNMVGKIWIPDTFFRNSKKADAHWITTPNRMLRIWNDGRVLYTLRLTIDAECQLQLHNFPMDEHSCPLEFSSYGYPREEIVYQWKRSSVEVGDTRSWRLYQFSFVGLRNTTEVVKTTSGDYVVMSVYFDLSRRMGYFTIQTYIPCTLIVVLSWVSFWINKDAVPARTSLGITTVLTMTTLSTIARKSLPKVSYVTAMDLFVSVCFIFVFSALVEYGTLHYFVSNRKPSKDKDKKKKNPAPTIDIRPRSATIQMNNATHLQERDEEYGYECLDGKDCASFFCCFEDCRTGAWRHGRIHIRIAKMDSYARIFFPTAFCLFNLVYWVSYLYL
# T1 sequence (P28472 whole entry): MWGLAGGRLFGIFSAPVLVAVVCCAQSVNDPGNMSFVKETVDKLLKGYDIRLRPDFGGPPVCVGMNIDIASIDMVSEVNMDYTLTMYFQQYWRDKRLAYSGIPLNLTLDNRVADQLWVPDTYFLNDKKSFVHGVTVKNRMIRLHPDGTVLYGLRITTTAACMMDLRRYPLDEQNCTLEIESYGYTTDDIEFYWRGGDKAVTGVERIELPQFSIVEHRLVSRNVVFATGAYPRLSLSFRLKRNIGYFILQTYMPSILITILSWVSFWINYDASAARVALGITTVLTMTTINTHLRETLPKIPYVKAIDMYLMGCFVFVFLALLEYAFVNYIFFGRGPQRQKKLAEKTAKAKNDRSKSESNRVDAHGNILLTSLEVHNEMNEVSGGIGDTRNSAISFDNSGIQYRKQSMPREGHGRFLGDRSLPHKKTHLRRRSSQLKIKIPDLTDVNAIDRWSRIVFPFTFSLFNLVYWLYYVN
# In short: (§1)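 Binding to cloned human α1β3γ2, α2β3γ2 or α3β3γ2 receptors stably expressed in L(tk-) cells, measured as displacement of [3H]Ro15-1788; means ± SEM, n = 3-7.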
# [2] = molecular target: T2, Gamma-aminobutyric acid receptor subunit alpha-1/beta-3/gamma-2 (Homo sapiens, UniProt P14867+P18507+P28472); experiment: In vitro binding affinity against gamma-aminobutyric acid A receptor, alpha 1 expressed in L(tk) cells by displacement of [3H]Ro-151788; in short: as §1
# T2 sequence (P14867 whole entry): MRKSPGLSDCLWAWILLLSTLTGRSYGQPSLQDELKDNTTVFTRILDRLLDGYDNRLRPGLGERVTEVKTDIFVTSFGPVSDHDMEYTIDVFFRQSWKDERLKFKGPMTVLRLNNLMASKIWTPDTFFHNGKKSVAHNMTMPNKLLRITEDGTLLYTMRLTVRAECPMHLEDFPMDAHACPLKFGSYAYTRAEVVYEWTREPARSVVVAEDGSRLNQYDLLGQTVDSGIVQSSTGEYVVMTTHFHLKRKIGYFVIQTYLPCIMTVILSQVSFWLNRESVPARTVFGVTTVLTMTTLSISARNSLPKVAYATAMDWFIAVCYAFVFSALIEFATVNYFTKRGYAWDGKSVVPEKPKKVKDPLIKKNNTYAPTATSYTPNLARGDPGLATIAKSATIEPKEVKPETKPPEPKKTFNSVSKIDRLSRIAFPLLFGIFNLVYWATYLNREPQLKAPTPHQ
# T2 sequence (P18507 whole entry): T1 sequence (P18507 whole entry)
# T2 sequence (P28472 whole entry): T1 sequence (P28472 whole entry)
# [3] = molecular target: T1, Gamma-aminobutyric acid receptor subunit alpha-3/beta-3/gamma-2; experiment: In vitro displacement of [3H]Ro-151788 from human GABA-A receptor alpha-3-beta-3-gamma-2 subunits expressed in L(tk-) cells; in short: as §1
SMILES,Ki [1],Ki [2],Ki [3]
"O=c1c2c([nH]n1-c1ccc(Cl)cc1)C1CCCCCC1N=C2 (stereo not drawn) [2-(4-Chloro-phenyl)-2,5a,6,7,8,9,10,10a-octahydro-5H-1,2,5-triaza-cyclohepta[e]inden-3-one]",,1.1 nM,
"O=c1c2c([nH]n1-c1ccc(Cl)cc1)C1CN(CC3CC3)CCC1N=C2 (stereo not drawn) [2-(4-Chloro-phenyl)-8-cyclopropylmethyl-2,5,5a,6,7,8,9,9a-octahydro-pyrazolo[4,3-c][1,6]naphthyridin-3-one]",7.5 nM,,
"O=c1c2cnc3c(c2[nH]n1-c1ccc(OC(F)F)cc1)CCCC3 [2-(4-Difluoromethoxy-phenyl)-2,5,6,7,8,9-hexahydro-pyrazolo[4,3-c]quinolin-3-one]",2.3 nM,1 nM,
"O=c1c2cnc3c(c2[nH]n1-c1ccc(OC(F)(F)F)cc1)CCCC3 [2-(4-Trifluoromethoxy-phenyl)-2,5,6,7,8,9-hexahydro-pyrazolo[4,3-c]quinolin-3-one]",,7.3 nM,

# Results, then the molecule that gave them:
Ki [1],Ki [2],Ki [3],SMILES
1.1 nM,,,"O=c1c2c([nH]n1-c1ccc(Cl)cc1)C1CCCC1N=C2 (stereo not drawn) [2-(4-Chloro-phenyl)-2,5a,6,7,8,8a-hexahydro-5H-cyclopenta[b]pyrazolo[3,4-d]pyridin-3-one]"
,1.1 nM,2.2 nM,"O=c1c2cnc3c(c2[nH]n1-c1ccc(OC2CC2)cc1)CCCC3 [2-(4-Cyclopropoxy-phenyl)-2,5,6,7,8,9-hexahydro-pyrazolo[4,3-c]quinolin-3-one]"
